Experimental data published in ChEMBL document CHEMBL1122743, “Structure-activity relationship study of the inhibition of adrenal cortical 11 beta-hydroxylase by new metyrapone analogues” (J Med Chem, 1984).

Target: T1, Cytochrome P450 11B1, mitochondrial (Bos taurus, UniProt P15150)
T1 sequence (P15150 whole entry): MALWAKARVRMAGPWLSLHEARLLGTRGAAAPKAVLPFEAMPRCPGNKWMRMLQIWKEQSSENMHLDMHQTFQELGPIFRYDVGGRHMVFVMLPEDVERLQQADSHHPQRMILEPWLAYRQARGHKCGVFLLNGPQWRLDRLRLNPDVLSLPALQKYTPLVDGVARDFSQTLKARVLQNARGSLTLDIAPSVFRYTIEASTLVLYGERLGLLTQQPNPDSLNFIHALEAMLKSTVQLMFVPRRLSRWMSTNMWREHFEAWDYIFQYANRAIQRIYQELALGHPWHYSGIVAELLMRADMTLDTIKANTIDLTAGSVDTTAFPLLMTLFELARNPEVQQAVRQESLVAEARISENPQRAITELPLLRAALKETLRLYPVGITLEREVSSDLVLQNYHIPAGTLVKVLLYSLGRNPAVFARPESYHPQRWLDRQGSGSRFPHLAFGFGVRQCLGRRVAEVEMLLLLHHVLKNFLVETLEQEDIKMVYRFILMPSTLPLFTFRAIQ
Test: Evaluated for inhibition of bovine adrenal cortical mitochondrial 11 beta-hydroxylase
Type: functional
Procedure, shortened: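 Crude lyophilized, defatted adrenal cortical mitochondria (300 µg) plus 15.0 µM purified adrenodoxin, in 0.50 mL of 50 mM potassium phosphate pH 7.40. Additions: 200 µM DOC with [3H]DOC tracer, 16 mM MgCl2, 4.6% propylene glycol, inhibitor (final 1% ethanol). Preincubated 5 min at 37 °C, then started with 1.5 mM NADPH. Products extracted into CH2Cl2, separated by TLC, counted by scintillation. Percent inhibition versus 1% ethanol controls; duplicates.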

Compound	IC50 [µM]
CC(C)(c1cccnc1)C(Cl)c1cccnc1 (stereo not given)	7.25
CC(C(=O)c1ccccc1)c1cccnc1 (stereo not given)	7.72
COC(c1cccnc1)C(C)(C)c1cccnc1 (stereo not given)	7.3
CC(C)(c1cccnc1)C(N)c1cccnc1 (stereo not given)	> 1000
CC(C)(c1cccnc1)C(I)c1cccnc1 (stereo not given)	5.36
CC(C)(C(=NO)c1cccnc1)c1cccnc1	4.78
O=C(Cc1cccnc1)c1ccccc1	158
CC(=O)NC(c1cccnc1)C(C)(C)c1cccnc1 (stereo not given)	87.5
CC(C)(c1cccnc1)C(O)c1cccnc1 (stereo not given) [METYRAPOL]	7.05
CC(C)(C(=O)c1cccnc1)c1cccnc1 [METYRAPONE]	7.83

The next compounds have a lower IC50 than those just listed; values first:

IC50 [µM]	Compound
3.3	CC(C)(C(=O)c1ccccc1)c1cccnc1
2.64	CC(C)(Cc1cccnc1)c1cccnc1
1.63	CC(C)(c1cccnc1)C(Cl)c1ccccc1 (stereo not given)
1.53	CC(C)(c1cccnc1)C(O)c1ccccc1 (stereo not given)
0.66	CC(C)(Cc1ccccc1)c1cccnc1
